Reference: ChEMBL document CHEMBL1127309, “A novel and useful descriptor for hydrophobicity, partition coefficient micellar-water, and its application to a QSAR study of antiplatelet agents” (J Med Chem, 1994)

What was measured:
[1] = Retention time at 25 mM; type: ADME; settings: 25000 µM
In short: (§1)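 Reversed-phase HPLC on a C8 column (4.6 × 100 mm, 10 µm) at room temperature (22-25 °C). The mobile phase was Brij35 micelle solution in 10 mM phosphate buffer, pH 4.01, run separately at 25, 30, 35 and 40 mM Brij35. NaNO₃ served as the dead-time marker.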

[2] = Retention time at 30 mM; type: ADME; settings: 30000 µM; in short: as §1
[3] = Retention time at 35 mM; type: ADME; settings: 35000 µM; in short: as §1
Rattus norvegicus [4] = assay: Tested for inhibitory activity on rat platelet aggregation induced by collagen measured after 1 hr of oral administration of compound (10 mg/kg) in rat.; type: functional
Rattus norvegicus [5] = assay: Tested for antiplatelet activity in rat by conversion of the original antiplatelet activity data (%) to antiplatelet activity values at 10 umol/kg; type: functional
[6] = Retention time at 40 mM; type: ADME; settings: 40000 µM; in short: as §1
Rattus norvegicus [7] = assay: Tested for inhibitory activity on rat platelet aggregation induced by collagen ex vivo measured after 1 hr of oral administration of compound (10 mg/kg) in rat.; type: functional

| SMILES | Retention time [1] [min] | Retention time [2] [min] | Retention time [3] [min] | Inhibition (Rattus norvegicus [4]) [%] | Log APA (Rattus norvegicus [5]) | Retention time [6] [min] | Inhibition (Rattus norvegicus [7]) [%] |
| --- | --- | --- | --- | --- | --- | --- | --- |
| COc1cc2c(cc1-c1nc(C)c(-c3cccnc3)[nH]1)nc(O)n2C | 1.375 | 1.362 | 1.345 | 11 | 0.57 | 1.331 |  |
| COc1c(-c2nc(C)c(-c3cccnc3)[nH]2)cc2nc(O)[nH]c2c1Cl | 1.32 | 1.301 | 1.296 | 17 | 0.79 | 1.289 |  |
| COc1c(-c2nc(C)c(-c3cccnc3)[nH]2)ccc2[nH]c(C)nc12 | 2.79 | 2.7 | 2.56 | 16 | 0.72 | 2.43 |  |
| COc1c(-c2nc(C)c(-c3cccnc3)[nH]2)cc2nc(C)[nH]c2c1Cl | 4.69 | 4.36 | 4.05 | 63 | 1.4 | 3.79 |  |
| COc1cc(OC)c(-c2nc(C)c(-c3cccnc3)[nH]2)cc1NC(C)=O | 2.75 | 2.6 | 2.5 | 24 | 0.93 | 2.41 |  |
| Cc1nc2cc(Cl)c(-c3nc(C)c(-c4cccnc4)[nH]3)cc2[nH]1 | 3.56 | 3.41 | 3.19 | 15 | 0.68 | 3 |  |
| COc1ccccc1-c1nc(C)c(-c2cccnc2)[nH]1 | 4.59 | 4.21 | 3.97 | 49 | 1.1 | 3.76 |  |
| COc1cc(NC(C)=O)c([N+](=O)[O-])cc1-c1nc(C)c(-c2cccnc2)[nH]1 | 10.35 | 9.08 | 8.08 | 86 | 1.5 | 7.33 |  |
| CSc1ccccc1-c1nc(C)c(-c2cccnc2)[nH]1 | 7.65 | 7.01 | 6.46 | 32 | 0.95 | 6 |  |
| Cc1[nH]c(-c2ccccc2N)nc1-c1cccnc1 | 3.58 | 3.37 | 3.21 | 25 | 0.8 | 3.07 |  |
| COc1c(-c2nc(C)c(-c3cccnc3)[nH]2)cc(Cl)c2[nH]c(CCC(=O)O)nc12 | 3.68 | 3.47 | 3.27 | 6 | 0.4 | 3.1 |  |
| CNC(=O)Nc1ccccc1-c1nc(C)c(-c2cccnc2)[nH]1 | 6.34 | 5.78 | 5.35 | 46 | 1.1 | 5 |  |
| Cc1[nH]c(-c2ccccc2Cl)nc1-c1cccnc1 | 8.63 | 7.83 | 7.17 | 9 | 0.38 | 6.64 |  |
| Cc1nc2cc(-c3nc(C)c(-c4cccnc4)[nH]3)c(C)cc2[nH]1 | 1.3 | 1.294 | 1.28 | 18 | 0.74 | 1.271 |  |
| Cc1[nH]c(-c2ccccc2F)nc1-c1cccnc1 | 8.75 | 7.84 | 7.13 | 98 | 1.4 | 6.57 |  |
| Cc1ccccc1-c1nc(C)c(-c2cccnc2)[nH]1 | 5.2 | 4.92 | 4.64 | 6 | 0.18 | 4.39 |  |
| COC(=O)Nc1ccccc1-c1nc(C)c(-c2cccnc2)[nH]1 | 8.79 | 7.94 | 7.27 |  | 1.4 | 6.7 | 73 |
| COc1cc(NC(C)=O)c(Cl)cc1-c1nc(C)c(-c2cccnc2)[nH]1 | 7.95 | 7.01 | 6.32 | 65 | 1.4 | 5.78 |  |
| COc1cc2[nH]c(C)nc2cc1-c1nc(C)c(-c2cccnc2)[nH]1 | 2.23 | 2.16 | 2.06 | 21 | 0.83 | 1.99 |  |
| COc1c(-c2nc(C)c(-c3cccnc3)[nH]2)cc(Cl)c2[nH]c(C)nc12 | 9.36 | 8.14 | 7.24 | 51 | 1.3 | 6.52 |  |
| CCOC(=O)COc1ccccc1-c1nc(C)c(-c2cccnc2)[nH]1 | 9.21 | 7.12 | 6.57 | 12 | 0.6 | 6.18 |  |
| CCOc1ccccc1-c1nc(C)c(-c2cccnc2)[nH]1 | 6.01 | 5.44 | 5.08 | 45 | 1.1 | 4.77 |  |
